Screening data deposited in PubChem BioAssay by several laboratories.
Diaphorase inh: diaphorase inhibitors and chemical oxidizers, primary screen, counter-screen for diaphorase-coupled primary assays, biochemical, uHTS, resorufin fluorescence | diaphorase resazurin-to-resorufin fluorescence, NADH, 16 min; bacterial (C. kluyveri) enzyme, not human | inhibition, % at 20 µM | 0.69% of 190,000 active | AID 1217, 2008;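 active = primary screen inhibition at 20 µM above a set limit, cut at about 50% in these data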
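Assay system: diaphorase enzyme from Clostridium kluyveri. Quantity: enzyme working solution with 0.14 U/mL diaphorase. Schedule: reaction incubation of 16 min at room temperature. Technique: resorufin fluorescence, excitation 544 nm, emission 590 nm. Controls: No-NADH positive control and DMSO neutral control.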
Diaph act CS: compounds boosting diaphorase resazurin reduction – biochemical, uHTS, resorufin fluorescence, counter-screen for diaphorase-coupled primary assays, primary screen | Diaphorase/resazurin coupled assay, 16 min; stronger effect = higher value; 1 = vehicle wells, 0 = NADH-free wells | activation factor at 20 µM | 0.005% of 190,000 active | AID 1229, 2008;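 active = diaphorase activity raised at least twofold by the compound at 20 µM; inactive = activation factor below 2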
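Assay system: bacterial diaphorase enzyme (C. kluyveri) / Input: enzyme 0.07 U/mL final / Medium: 50 mM HEPES pH 7.4 with 4.542 mM MgCl2, 0.005% Tween 20 / Doses: single compound dose of 20 µM, 1% DMSO final / Incubation: 16 min enzyme reaction, ambient temperature / Signal: fluorescence, excitation 544 nm and emission 590 nm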
HKDC1 inh: HKDC1 hexokinase inhibitors, primary screen, biochemical, fluorescence, uHTS; AID 493160, 2011; 0.16% of 340,000 active; inhibition, % at 20 µM; recombinant HKDC1, G6PDH/diaphorase resazurin coupled fluorescence;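 active = inhibition above about 35% when tested at 20 µM, limit read from the data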
Target sequence (Q2TB90 whole entry, looked up): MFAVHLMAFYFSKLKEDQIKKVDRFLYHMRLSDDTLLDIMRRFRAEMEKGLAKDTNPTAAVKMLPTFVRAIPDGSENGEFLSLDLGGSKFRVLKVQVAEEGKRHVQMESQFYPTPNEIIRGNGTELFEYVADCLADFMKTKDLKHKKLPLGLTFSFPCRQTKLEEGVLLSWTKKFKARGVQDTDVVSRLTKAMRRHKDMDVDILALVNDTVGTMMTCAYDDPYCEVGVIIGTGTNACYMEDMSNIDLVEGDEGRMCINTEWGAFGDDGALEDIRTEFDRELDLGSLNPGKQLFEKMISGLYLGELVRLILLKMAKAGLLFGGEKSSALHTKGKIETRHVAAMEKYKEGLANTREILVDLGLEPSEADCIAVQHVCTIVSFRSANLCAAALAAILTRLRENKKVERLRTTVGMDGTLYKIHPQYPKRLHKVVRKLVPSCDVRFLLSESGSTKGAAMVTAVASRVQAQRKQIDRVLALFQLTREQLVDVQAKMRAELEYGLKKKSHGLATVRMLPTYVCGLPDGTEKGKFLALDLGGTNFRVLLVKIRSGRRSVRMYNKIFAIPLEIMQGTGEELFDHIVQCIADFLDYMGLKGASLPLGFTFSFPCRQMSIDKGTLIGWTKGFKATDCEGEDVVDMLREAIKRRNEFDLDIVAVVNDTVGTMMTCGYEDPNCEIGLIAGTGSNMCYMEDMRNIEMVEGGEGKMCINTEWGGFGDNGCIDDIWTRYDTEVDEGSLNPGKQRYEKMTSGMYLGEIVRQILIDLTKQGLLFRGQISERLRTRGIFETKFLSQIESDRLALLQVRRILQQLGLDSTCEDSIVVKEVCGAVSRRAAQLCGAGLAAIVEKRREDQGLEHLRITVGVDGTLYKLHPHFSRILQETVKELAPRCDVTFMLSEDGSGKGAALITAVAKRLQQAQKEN
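Assay system: in-house recombinant HK5 (HKDC1) enzyme. Input: HKDC1 at 5 µg/mL. Medium: Tris pH 8.0 buffer with MgCl2, Tween-20, BSA, BME. Dosing: single 20 µM dose. Schedule: 90 min reaction incubation at room temperature, dark. Signal: resazurin-to-resorufin fluorescence via G6PDH and diaphorase coupling, 525/613 nm. Controls: DMSO-enzyme wells negative, buffer-substituted wells positive.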
Fh CTSL1 inh: Fasciola hepatica cathepsin L1 inhibitors, primary screen, counter-screen for PFM18AAP inhibitor project, biochemical, QFRET, fluorogenic peptide substrate | recombinant F. hepatica cathepsin L1, Z-Leu-Arg-MCA fluorescence | inhibition, % at 5.96 µM | 0.49% of 300,000 active | AID 1906, 2009;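 active = inhibition above the mean of all tested compounds plus 3 SD, set per screening campaign, cut at about 17% in these data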
ATG4B inh: ATG4B protease inhibitors, primary screen, biochemical, fluorescence, uHTS. Cysteine protease ATG4B (Homo sapiens), Q9Y4P1. ATG4B cleavage of LC3-PLA2, NBD-HPC fluorescence, 1 h. inhibition, % at 8.33 µM. 0.51% of 340,000 active; in the data active = inhibition above about 40%
A number is an active result; n = inactive; x = no result shown. Compounds with a hit are over-represented: about 1.4% of the library has one in this group of screens.

SMILES	Diaphorase inh	Diaph act CS	HKDC1 inh	Fh CTSL1 inh	ATG4B inh
C#CCOCCOCCOCCNc1nc(N2CCN(C(=O)CCCCCCCCCCNC(=O)[C@H](CCCCN)n3cc(CCO)nn3)CC2)nc(N2CCN(C(=O)CCCCCCCCCCNC(=O)[C@H](CCCN=C(N)N)n3cc(C[C@@H](C)CC)nn3)CC2)n1	x	x	n	n	70
C[C@@H]1C(c2cccc(Cl)c2)=NN(c2ccc(Br)cc2)[C@H]1C(=O)N1CCOC1=O	x	x	n	x	n
O=C(C1CCN(c2ncnc3c2nc2n3CCCCC2)CC1)N1CCN(c2ccccc2F)CC1	x	x	n	n	n
O=C(CCl)Nc1cn(-c2ccccc2)nc1-c1ccc(F)cc1	n	n	n	77	n
Cc1ccc2[nH]c(=O)c(C(c3nnnn3CC3CCCO3)N3CCCc4ccccc43)cc2c1 (stereo not given)	80	n	n	n	n
CC(C)CC(NC(=O)/C(=C\c1ccco1)NC(=O)c1ccco1)C(=O)O (stereo not given)	x	x	n	38	n
Nc1nc(Nc2ccccc2)nc(NC2CCCCC2)c1[N+](=O)[O-]	x	x	n	n	n
CCOC(=O)CC(C#N)c1cn(C)c2ccccc12 (stereo not given)	n	n	n	28	n
CC(=O)OCC1OC(n2cc(F)c(=O)[nH]c2=O)C(OC(C)=O)C1OC(C)=O (stereo not given)	x	x	n	n	n
COc1ccc(-n2nc3c(N4CCC(C(=O)NCc5ccccc5C)CC4)nnc(C)c3c2C)cc1	x	x	n	n	54
CC1CCC(NC(=O)Cn2cnc3sccc3c2=O)CC1 (stereo not given)	x	x	n	x	n
N#Cc1c2n(c3c(=S)nc[nH]c13)CCCCC2	54	n	n	n	n
COc1ccc2c(c1)-c1nc(/N=C/c3ccccc3O)sc1CC2	54	n	n	n	n
Cc1cc(C)c(S(=O)(=O)/N=C2/C=C(Sc3ncn[nH]3)C(=O)c3ccccc32)cc1C	n	n	64	92	n
O=C(NCCCN1CCCC1=O)c1sc2ccccc2c1Cl	x	x	n	n	n
COc1cc(OC)c2ccc(=O)oc2c1C(CC(=O)N1CCCC1)c1ccc2c(c1)OCO2 (stereo not given)	x	x	n	n	n
C=CCOc1ccc(CNc2ccc3[nH]c(=O)[nH]c3c2)cc1OCC	x	x	n	n	n
Oc1c(CN2CCN(c3ccccn3)CC2)cc(Cl)c2cccnc12	53	n	n	n	n
N/C(CCS(=O)(=O)c1ccc(Cl)cc1)=N\OC(=O)c1ccccc1Cl	x	x	n	25	n
Cc1c(Br)c(O)c(Br)c(O)c1/C=N/n1c(-c2ccccc2)n[nH]c1=S	x	x	n	n	69
Oc1ccccc1OCc1nc2ccccc2s1	n	n	n	n	n
CN(c1ccccc1)S(=O)(=O)c1cccc(NC(=O)C2=NN(c3ccccc3)C(=O)CC2)c1	x	x	n	x	n
CCC(C)[C@H](NC(=O)[C@@H]1CSC2c3ccccc3C(=O)N21)C(=O)NCC1CCCO1 (stereo not given in full)	x	x	n	17	n
Cc1c(C(=O)OCC(=O)N(C)CC(=O)Nc2ccc(F)cc2)oc2ccccc12	x	x	n	x	n
CCOc1cc(CNc2ccc3[nH]c(=O)[nH]c3c2)ccc1OCC(=O)NC(C)(C)C	66	n	n	n	n
SMILES	Diaphorase inh	Diaph act CS	HKDC1 inh	Fh CTSL1 inh	ATG4B inh
COc1cccc(CNC(=O)c2ccccc2-c2ccccc2)c1	x	x	n	n	n
CC1CCCN(CCCOc2ccccc2-c2ccccc2)C1 (stereo not given)	n	n	n	x	n
CC(=C/c1ccccc1)/C=N/n1c(-c2ccncc2)n[nH]c1=S	66	n	n	n	n
CC1CCCN(S(=O)(=O)c2ccc(C(=O)NC(C)c3ccccc3)cc2)C1 (stereo not given)	x	x	n	x	n
CC(C)/C(=N/Nc1ccccc1[N+](=O)[O-])c1ccccc1	50	n	n	n	n
C=C(C)C1CC=C(C)/C(=N\NC(=S)Nc2ccc(C)cc2)C1 (stereo not given)	66	n	n	n	n
O=C(NC(=C(Cl)Cl)S(=O)(=O)c1ccc(Cl)cc1)c1ccccc1	x	x	n	30	n
O=C(NCc1ccccc1)/C(=C/c1ccco1)NC(=O)c1ccco1	n	n	n	28	n
CCOc1cc([N+](=O)[O-])cc(/C=C2/NC(=O)N(Cc3ccccc3F)C2=O)c1O	56	n	n	n	n
Cc1ccc(C)c(NC(=O)CSc2nnc([C@@H](N)Cc3ccccc3)o2)c1	n	n	n	18	n
COc1ccc(C(=O)NCC(=O)N2CCN(C(=O)c3ccco3)CC2)cc1[N+](=O)[O-]	x	x	n	x	n
COc1cccc(N2C(=O)c3cccnc3C2O)c1 (stereo not given)	x	x	n	x	n
O=C(NCc1cc([N+](=O)[O-])ccc1O)c1cccc(NS(=O)(=O)c2ccccc2)c1	x	x	n	n	n
Cc1ccc(NC(=O)CN(C)S(=O)(=O)c2ccc(Cl)s2)c(O)c1	x	x	n	x	n
COc1cccc(CN(C)C(=O)c2csc3c2CCCC3)c1OC	n	n	n	18	n
O=C(NCCC(=O)N1CCCC1)c1ccccc1Cl	x	x	n	n	n
CC(=O)c1c(N2CCN(c3cccc(Cl)c3)CC2)nc(=S)n(-c2ccccc2)c1C	61	n	n	n	n
Cc1ccc2sc(N(CCCN(C)C)C(=O)CCS(=O)(=O)c3ccccc3)nc2c1C	x	x	n	40	n
CC(C)NC(=O)c1ccc2c(=O)n(C3CCCC3)c(=S)[nH]c2c1	n	n	n	n	n
COc1cccc(NC=C2C(=O)OC3(CCCCC3)OC2=O)c1	n	n	n	19	n
Cc1ccc(C)c(/C=N/n2cc(-c3ccccc3)[nH]c2=S)c1	76	n	n	n	n
CCCCC[n+]1cccc2c3ccccc3ccc21	n	n	n	n	n
C#CCOCCOCCOCCNc1nc(N2CCN(C(=O)CCCCCCCCCCNC(=O)[C@@H](CCSC)n3cc(CCO)nn3)CC2)nc(N2CCN(C(=O)CCCCCCCCCCNC(=O)[C@H]([C@@H](C)CC)n3cc(CCCCN=C(N)N)nn3)CC2)n1	x	x	n	n	n
COC(=O)c1c(NC(=O)CCS(=O)(=O)c2ccccc2)sc2c1CCN(C)C2	x	x	n	n	n
CN(C)CCNC(=O)C(=O)Nc1cc2c3c(c1)CCN3C(=O)CC2	x	x	n	n	n
NCCc1nnc(SCC(=O)Nc2ccc(Br)cc2)o1	x	x	n	n	n
CCN(CC)CCCNC1=C(Cl)C(=O)c2ccccc2C1=O	n	n	n	17	n
COCC1CCCN(C(=O)c2ccc3oc(Cc4ccc(Cl)cc4)nc3c2)C1 (stereo not given)	x	x	n	n	n
